SMILES strings stand for the structures. ≈ marks a conversion by molar mass, not a printed value. Calls of active or inactive are those of the source. Bounds are passed on as bounds.

Consider one compound from ChEMBL document CHEMBL3588802, “Thiol activated prodrugs of sulfur dioxide (SO2) as MRSA inhibitors” (Bioorg Med Chem Lett, 2015).

For data set [1], the system named is Staphylococcus aureus. Description: Antibacterial activity against patient-derived methicillin-resistant Staphylococcus aureus 7425 after 18 to 20 hrs by microbroth dilution method. Type of data set: functional. The method, boiled down: (§1)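 Patient-derived MRSA clinical isolates from the Department of Microbiology, Nizam's Institute of Medical Sciences, Hyderabad. MIC determined by broth dilution.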
On the technique in general: Broth dilution looks for growth in wells or tubes with falling amounts of substance.

Data set [2] deals with Staphylococcus aureus. Description: Antibacterial activity against methicillin-sensitive Staphylococcus aureus after 18 to 20 hrs by microbroth dilution method. Type of data set: functional.
Data set [3] is described as follows: Selectivity index, ratio of GI50 for human A549 cells to MIC for Staphylococcus aureus. The method, boiled down: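 Selectivity index calculated as GI50 in A549 lung carcinoma cells divided by MIC.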
Data set [4] deals with Staphylococcus aureus. Description: Induction of intracellular oxidative species generation in methicillin-sensitive Staphylococcus aureus 29213 at 0.5 to 8 ug/ml after 1 hr by DCFH2-DA dye-based fluorescence assay. It counts as functional, organism-based. The gist of the method:
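Intracellular oxidative species in S. aureus are read as fluorescence of 2,7-dichlorodihydrofluorescein-diacetate (DCFH2-DA) after exposure to compound.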

Data set [5] relates to Staphylococcus aureus. Briefly: Antibacterial activity against patient-derived methicillin-resistant Staphylococcus aureus 7419 after 18 to 20 hrs by microbroth dilution method. Type of data set: functional. The method, boiled down:
as §1

Data set [6] deals with Staphylococcus aureus. Briefly: Antibacterial activity against methicillin-resistant Staphylococcus aureus after 18 to 20 hrs by microbroth dilution method. It counts as functional.
The test system of data set [7] is Staphylococcus aureus. Briefly: Antibacterial activity against patient-derived methicillin-resistant Staphylococcus aureus K1 after 18 to 20 hrs by microbroth dilution method. It counts as functional. The method, boiled down:
as §1

A short description of data set [8]: Cytotoxicity against human A549 cells after 72 hrs by MTT assay. Type of data set: cell-based. For orientation: Tetrazolium dyes change colour on reduction, which living cells bring about.
Data set [9] has as its system Staphylococcus aureus. Description: Induction of intracellular thiol depletion in Staphylococcus aureus after 60 mins by monobromobimane-based fluorescence assay relative to control. It counts as functional, organism-based.
The test system of data set [10] is Staphylococcus aureus. Description: Antibacterial activity against patient-derived methicillin-resistant Staphylococcus aureus B19506 after 18 to 20 hrs by microbroth dilution method. Type of data set: functional. The method, boiled down:
as §1

The subject of data set [11] is Enterococcus faecalis. Briefly: Antibacterial activity against Enterococcus faecalis after 18 to 20 hrs by microbroth dilution method. It counts as functional.
Data set [12] has as its system Escherichia coli. Description: Antibacterial activity against Escherichia coli after 18 to 20 hrs by microbroth dilution method. Type of data set: functional.
Data set [13] relates to Staphylococcus aureus. Description: Antibacterial activity against patient-derived methicillin-resistant Staphylococcus aureus 7386 after 18 to 20 hrs by microbroth dilution method. It counts as functional. The gist of the method:
as §1

One may read the MIC as the smallest concentration in the dilution series that meets the test's criterion for growth inhibition. Higher therefore signals a need for much substance. Usually GI50 stands for the concentration at which growth is held to half of that of the control. `C#CCN(c1cccc(OC)c1)S(=O)(=O)c1ccc([N+](=O)[O-])cc1[N+](=O)[O-]`: the MIC in data set [1] was 2 µg/mL (≈ 5.11 µM); in data set [2] it was 4 µg/mL (≈ 10.2 µM); in [5], 4 µg/mL (≈ 10.2 µM); in data set [6], 4 µg/mL (≈ 10.2 µM); in [7], 4 µg/mL (≈ 10.2 µM); in data set [10], 2 µg/mL (≈ 5.11 µM). For the same compound, the MIC was 8 µg/mL (≈ 20.4 µM) in data set [11], more than 32 µg/mL in [12] and 2 µg/mL (≈ 5.11 µM) in data set [13]. Further, the “Selectivity Index” value in data set [3] is on record as 5.2. Further, the result in data set [4] was Active. Moreover, in data set [8], the GI50 at 72 h is 27 µM. In addition, in data set [9], the Activity entry was “Dose-dependent effect”.
